Experimental data published in ChEMBL document CHEMBL3259553 (J Med Chem, 2014).
pIC50: −log10 of the molar value. Converted amounts (≈) assume the structure as drawn. The source made the active and inactive calls. The calls are words filed in the database; no cut-off is given here.

How the values were obtained:
Rattus norvegicus [1] = test: Cardiotoxicity in thyroidectomized rat assessed as induction of alpha-MHC hnRNA expression in cardiac myocyte at 5 to 37.5 mg/kg, ip measured after 6 hrs; assay type: toxicity, organism-based, Heart; design: dose 5-37.5 mg/kg, route intraperitoneal; details: in vivo
Method in brief: (§1)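 Thyroidectomized rats were dosed intraperitoneally at 5, 20 or 37.5 mg/kg, with 4 rats per group. Vehicle was 4% DMSO, 15% PEG-400 and 81% of 30% HPBCD in phosphate buffer. Cardiac α-MHC hnRNA, in arbitrary units, and plasma concentration were measured 6 h after dosing. Comparators were untreated thyroidectomized rats and euthyroid rats.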

[2] = Plasma concentration in thyroidectomized rat at 37.5 mg/kg, ip measured after 6 hrs; assay type: ADME, organism-based; design: dose 37.5 mg/kg, route intraperitoneal; method in brief: as §1
Rattus norvegicus [3] = test: Toxicity in thyroidectomized rat assessed as T3 activity at 37.5 mg/kg, ip measured after 6 hrs; assay type: organism-based; design: dose 37.5 mg/kg, route intraperitoneal; details: in vivo
Method in brief: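 Thyroidectomized rats, 4 per group, dosed ip at 5, 20 and 37.5 mg/kg in 4% DMSO, 15% PEG-400 and 81% of 30% HPBCD in phosphate buffer. Cardiac α-MHC hnRNA was measured 6 h post-dose and expressed relative to euthyroid or T3-treated full activity. Plasma exposure was measured at 6 h.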

[4] = Intrinsic clearance in human hepatocytes assessed per million cells; assay type: ADME, cell-based, Hepatocyte; details: read-out: CLH
hERG (KCNH2) = hERG (KCNH2) (Homo sapiens, UniProt Q12809); test: Inhibition of human ERG
Method in brief: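 hERG channel blockade was expressed as an IC20.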

Cytochrome P450 3A4 = Cytochrome P450 3A4 (Homo sapiens, UniProt P08684); test: Inhibition of CYP3A4 (unknown origin); assay type: ADME
Cytochrome P450 3A5 = Cytochrome P450 3A5 (Homo sapiens, UniProt P20815); test: Inhibition of CYP3A5 (unknown origin); assay type: ADME
Cytochrome P450 2C19 = Cytochrome P450 2C19 (Homo sapiens, UniProt P33261); test: Inhibition of CYP2C19 (unknown origin); assay type: ADME
Method in brief: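 Time-dependent inhibition of the same enzyme was also assessed, with and without NADPH.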

[5] = Clearance in rat at 5 mg/kg, iv; assay type: ADME, organism-based; design: dose 5 mg/kg, route intravenous; details: in vivo
Method in brief: (§2)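 Rat pharmacokinetics after a 5 mg/kg dose given iv, or given orally as a suspension. Values are means with SD from N = 3 rats.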

[6] = Volume of distribution at steady state in rat at 5 mg/kg, iv; assay type: ADME, organism-based; design: dose 5 mg/kg, route intravenous; details: in vivo, read-out: Vdss
Method in brief: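 Rats, N = 3, dosed iv at 5 mg/kg in parallel with a 5 mg/kg oral suspension. Pharmacokinetic parameters are mean values with SD.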

[7] = Half life in rat at 5 mg/kg, iv; assay type: ADME, organism-based; design: dose 5 mg/kg, route intravenous; details: in vivo; method in brief: as §2
[8] = AUC in rat at 5 mg/kg, po; assay type: ADME, organism-based; design: dose 5 mg/kg, route oral; details: plasma
Rattus norvegicus [9] = test: Cmax in rat at 5 mg/kg, po; assay type: ADME, organism-based; design: dose 5 mg/kg, route oral; details: in vivo; method in brief: as §2
[10] = Half life in rat at 5 mg/kg, po; assay type: ADME, organism-based; design: dose 5 mg/kg, route oral; details: in vivo; method in brief: as §2
Mus musculus [11] = test: Toxicity in diet-induced obese C57Bl/6J mouse model assessed as effect on bone mineral density at 0.3 to 10 mg/kg, po administered daily for 23 days; assay type: organism-based; design: dose 0.3-10 mg/kg, route oral; details: in vivo
Method in brief: (§3)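 C57Bl/6J mice aged six weeks were fed a high fat diet for 34 weeks. Body weight and food intake were monitored. BMD and body composition were assessed on day 22, and laboratory assessments were made at study end.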

Mus musculus [12] = test: Toxicity in diet-induced obese C57Bl/6J mouse model assessed as effect on heart size at 0.3 to 10 mg/kg, po administered daily for 23 days; assay type: organism-based; design: dose 0.3-10 mg/kg, route oral; details: in vivo; method in brief: as §3
Mus musculus [13] = test: Toxicity in diet-induced obese C57Bl/6J mouse model assessed as effect on kidney size at 0.3 to 10 mg/kg, po administered daily for 23 days; assay type: organism-based; design: dose 0.3-10 mg/kg, route oral; details: in vivo; method in brief: as §3
Rattus norvegicus [14] = species on record: Rattus norvegicus; test: Antidyslipidemic activity in hypercholesterolemic rat model assessed as reduction in non-HDL-C level; assay type: functional, organism-based
Rattus norvegicus [15] = species on record: Rattus norvegicus; test: Antidyslipidemic activity in hypercholesterolemic rat model assessed as reduction in liver triglycerides; assay type: functional, organism-based
Oryctolagus cuniculus [16] = species on record: Oryctolagus cuniculus; test: Antidyslipidemic activity in hypercholesterolemic rabbit model assessed as reduction in non-HDL-C level; assay type: functional, organism-based
Oryctolagus cuniculus [17] = species on record: Oryctolagus cuniculus; test: Antidyslipidemic activity in hypercholesterolemic rabbit model assessed as reduction in liver triglycerides; assay type: functional, organism-based
Oryctolagus cuniculus [18] = species on record: Oryctolagus cuniculus; test: Toxicity in hypercholesterolemic rabbit model assessed as effect on central thyroid axis; assay type: organism-based; details: in vivo
Oryctolagus cuniculus [19] = test: Antidyslipidemic activity in hypercholesterolemic rabbit model assessed as reduction in lipid level in coadministered with atorvastatin; assay type: functional, organism-based
Mus musculus [20] = species on record: Mus musculus; test: Antidyslipidemic activity in diet-induced obese C57Bl/6J mouse model assessed as improvement of insulin sensitivity; assay type: functional, organism-based
Homo sapiens [21] = test: Toxicity in healthy human with mildly elevated LDL-C level assessed as adverse events at 5 to 200 mg, po qd for 2 weeks by multiple ascending dose study; assay type: organism-based; details: in vivo, 336 h
Method in brief: (§4)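 Multiple ascending dose study lasting 2 weeks, run after a single ascending dose study. Healthy subjects with LDL-C >110 mg/dL took oral doses once daily from 5 to 200 mg. Safety, thyroid axis measures (free T4, free T3, TSH), heart rate, QT and liver enzymes were monitored. Lipid changes were compared with placebo.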

Homo sapiens [22] = test: Toxicity in healthy human with mildly elevated LDL-C level assessed as central thyroid axis dysfunction at 5 to 200 mg, po qd for 2 weeks by multiple ascending dose study; assay type: organism-based; details: in vivo, 336 h; method in brief: as §4
Homo sapiens [23] = test: Toxicity in healthy human with mildly elevated LDL-C level assessed as effect on heart rate at 5 to 200 mg, po qd for 2 weeks by multiple ascending dose study; assay type: organism-based; details: in vivo, 336 h
Method in brief: (§5)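 Multiple ascending dose study after single ascending dose study. Healthy subjects with LDL-C >110 mg/dL received once daily oral doses of 5 to 200 mg for 2 weeks. Safety and tolerability were assessed, covering QT interval, heart rate, vital signs and liver enzymes.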

Homo sapiens [24] = test: Toxicity in healthy human with mildly elevated LDL-C level assessed as effect on QT interval at 5 to 200 mg, po qd for 2 weeks by multiple ascending dose study; assay type: organism-based; details: in vivo, 336 h; method in brief: as §5
Homo sapiens [25] = test: Toxicity in healthy human with mildly elevated LDL-C level assessed as effect on vital signs at 5 to 200 mg, po qd for 2 weeks by multiple ascending dose study; assay type: organism-based; details: in vivo, 336 h; method in brief: as §5
Homo sapiens [26] = test: Toxicity in healthy human with mildly elevated LDL-C level assessed as reversible reduction in free T4 level at 200 mg, po qd for 2 weeks; assay type: organism-based; design: scale not given: the % may be the effect or the level left; details: in vivo, 336 h
Method in brief: (§6)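 Healthy subjects with LDL-C >110 mg/dL received once daily oral doses for 2 weeks in a multiple ascending dose study. Free T3, free T4 and TSH were compared with placebo.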

Homo sapiens [27] = test: Toxicity in healthy human with mildly elevated LDL-C level assessed as effect on free T3 level at 100 to 200 mg, po qd for 2 weeks; assay type: organism-based; details: in vivo, 336 h; method in brief: as §6
Homo sapiens [28] = test: Toxicity in healthy human with mildly elevated LDL-C level assessed as effect on TSH level at 100 to 200 mg, po qd for 2 weeks; assay type: organism-based; details: in vivo, 336 h; method in brief: as §6
Homo sapiens [29] = test: Antidyslipidemic activity in healthy human with mildly elevated LDL-C level assessed as reduction in LDL-C at 50 to 200 mg, po qd for 2 weeks by multiple ascending dose study relative to placebo control; assay type: functional; design: scale not given: the % may be the effect or the level left; method in brief: as §4
Caco-2 = test: Permeability from basolateral to apical side of human Caco2 cells; assay type: ADME, cell-based
[30] = Plasma concentration in thyroidectomized rat at 20 mg/kg, ip measured after 6 hrs; assay type: ADME, organism-based; design: dose 20 mg/kg, route intraperitoneal; method in brief: as §1
[31] = Ratio of drug uptake in liver to plasma in diet-induced obese C57Bl/6J mouse model; assay type: ADME, tissue-based
[32] = Fraction unbound in human; assay type: ADME, organism-based; details: in vivo
[33] = Solubility of the compound at pH 7.04; details: buffer

Chain of hERG (KCNH2) (Q12809 whole entry): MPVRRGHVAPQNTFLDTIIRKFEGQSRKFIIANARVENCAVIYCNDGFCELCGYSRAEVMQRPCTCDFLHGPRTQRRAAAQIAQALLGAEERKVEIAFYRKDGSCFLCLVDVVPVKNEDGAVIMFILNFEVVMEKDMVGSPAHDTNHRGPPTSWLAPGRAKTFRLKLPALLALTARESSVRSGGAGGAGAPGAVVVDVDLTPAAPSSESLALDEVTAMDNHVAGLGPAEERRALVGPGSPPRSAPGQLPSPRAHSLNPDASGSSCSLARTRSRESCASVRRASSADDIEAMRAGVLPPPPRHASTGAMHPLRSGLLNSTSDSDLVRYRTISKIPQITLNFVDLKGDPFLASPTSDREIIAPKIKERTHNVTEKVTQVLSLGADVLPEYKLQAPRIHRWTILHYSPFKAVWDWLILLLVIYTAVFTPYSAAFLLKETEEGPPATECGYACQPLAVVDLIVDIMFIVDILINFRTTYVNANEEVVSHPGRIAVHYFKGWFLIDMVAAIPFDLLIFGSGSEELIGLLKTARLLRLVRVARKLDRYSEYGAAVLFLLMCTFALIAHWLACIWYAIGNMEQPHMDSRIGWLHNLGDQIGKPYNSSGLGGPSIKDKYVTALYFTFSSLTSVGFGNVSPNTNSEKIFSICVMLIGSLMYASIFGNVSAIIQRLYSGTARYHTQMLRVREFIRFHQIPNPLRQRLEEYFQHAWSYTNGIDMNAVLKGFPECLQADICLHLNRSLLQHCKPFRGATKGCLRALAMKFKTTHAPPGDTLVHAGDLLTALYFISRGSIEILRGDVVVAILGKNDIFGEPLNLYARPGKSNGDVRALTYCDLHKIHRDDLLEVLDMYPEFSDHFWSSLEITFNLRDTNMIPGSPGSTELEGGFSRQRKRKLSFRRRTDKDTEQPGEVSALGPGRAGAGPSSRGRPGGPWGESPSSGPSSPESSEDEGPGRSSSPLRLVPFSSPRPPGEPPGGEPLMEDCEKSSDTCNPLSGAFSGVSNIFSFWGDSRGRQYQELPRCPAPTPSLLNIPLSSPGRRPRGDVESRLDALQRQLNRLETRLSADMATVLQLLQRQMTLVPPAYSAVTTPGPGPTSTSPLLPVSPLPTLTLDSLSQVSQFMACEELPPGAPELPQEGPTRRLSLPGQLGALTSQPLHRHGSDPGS
Chain of Cytochrome P450 3A4 (P08684 whole entry): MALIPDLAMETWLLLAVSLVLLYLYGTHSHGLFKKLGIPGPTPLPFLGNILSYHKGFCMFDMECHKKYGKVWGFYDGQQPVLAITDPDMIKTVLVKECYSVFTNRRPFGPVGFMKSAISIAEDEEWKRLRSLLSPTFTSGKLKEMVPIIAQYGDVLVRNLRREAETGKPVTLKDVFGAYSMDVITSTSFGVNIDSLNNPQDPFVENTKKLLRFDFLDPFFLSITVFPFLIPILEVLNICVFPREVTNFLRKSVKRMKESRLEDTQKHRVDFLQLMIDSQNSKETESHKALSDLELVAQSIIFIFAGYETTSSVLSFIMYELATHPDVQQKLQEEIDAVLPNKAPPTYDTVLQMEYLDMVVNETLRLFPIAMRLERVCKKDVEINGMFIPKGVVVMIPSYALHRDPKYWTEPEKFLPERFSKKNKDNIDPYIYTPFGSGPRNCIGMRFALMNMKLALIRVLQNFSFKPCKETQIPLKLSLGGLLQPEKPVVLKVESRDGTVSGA
Chain of Cytochrome P450 3A5 (P20815 whole entry): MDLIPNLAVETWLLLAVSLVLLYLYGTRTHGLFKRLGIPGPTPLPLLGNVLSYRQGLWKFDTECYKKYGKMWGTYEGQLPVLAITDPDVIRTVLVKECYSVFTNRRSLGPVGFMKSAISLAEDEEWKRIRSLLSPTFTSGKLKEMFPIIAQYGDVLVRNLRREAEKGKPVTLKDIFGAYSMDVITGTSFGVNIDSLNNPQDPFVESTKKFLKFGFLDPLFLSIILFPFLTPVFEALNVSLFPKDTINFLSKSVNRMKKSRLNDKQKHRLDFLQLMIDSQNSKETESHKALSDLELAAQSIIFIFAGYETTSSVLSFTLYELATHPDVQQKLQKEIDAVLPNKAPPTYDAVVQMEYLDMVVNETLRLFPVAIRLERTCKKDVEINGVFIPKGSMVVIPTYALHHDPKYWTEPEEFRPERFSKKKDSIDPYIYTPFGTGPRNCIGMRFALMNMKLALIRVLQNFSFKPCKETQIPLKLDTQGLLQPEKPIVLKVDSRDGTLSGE
Chain of Cytochrome P450 2C19 (P33261 whole entry): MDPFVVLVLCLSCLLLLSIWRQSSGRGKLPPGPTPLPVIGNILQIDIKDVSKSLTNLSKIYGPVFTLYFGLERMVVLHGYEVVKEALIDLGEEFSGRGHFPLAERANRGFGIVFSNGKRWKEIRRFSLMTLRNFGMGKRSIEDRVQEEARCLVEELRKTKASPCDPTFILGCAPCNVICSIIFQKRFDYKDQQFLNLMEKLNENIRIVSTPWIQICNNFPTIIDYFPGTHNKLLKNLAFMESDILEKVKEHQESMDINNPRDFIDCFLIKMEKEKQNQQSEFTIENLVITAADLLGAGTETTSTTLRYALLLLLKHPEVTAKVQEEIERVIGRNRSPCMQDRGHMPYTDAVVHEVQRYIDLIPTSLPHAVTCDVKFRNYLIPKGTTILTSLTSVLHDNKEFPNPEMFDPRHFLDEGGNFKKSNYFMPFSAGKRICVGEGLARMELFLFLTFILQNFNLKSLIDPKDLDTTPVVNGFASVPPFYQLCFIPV

## CC(C)c1cc(Oc2c(Cl)cc(-n3nc(C#N)c(=O)[nH]c3=O)cc2Cl)n[nH]c1=O [RESMETIROM]
Rattus norvegicus [1]
  Activity: Non-toxic
[2]
  concentration at 6 h: 94 µM
Rattus norvegicus [3]
  Activity: 0%
[4]
  hepatocyte CLint: 1.04 µL/min/1e6 cells
hERG (KCNH2)
  IC20: 30 µM
Cytochrome P450 3A4
  pIC50: < 4.30
Cytochrome P450 3A5
  pIC50: < 4.30
Cytochrome P450 2C19
  pIC50: < 4.30
[5]
  clearance: 2.35 mL/min/kg
[6]
  Vd: 0.422 L/kg
[7]
  half-life: 3.4 h
[8]
  AUC: 17400 ng·h/mL
Rattus norvegicus [9]
  Cmax: 1710 ng/mL
[10]
  half-life: 4.08 h
Mus musculus [11]
  Activity: Non-toxic
Mus musculus [12]
  Activity: Non-toxic
Mus musculus [13]
  Activity: Non-toxic
Rattus norvegicus [14]
  Activity: Active
Rattus norvegicus [15]
  Activity: Active
Oryctolagus cuniculus [16]
  Activity: Active
Oryctolagus cuniculus [17]
  Activity: Active
Oryctolagus cuniculus [18]
  Activity: Non-toxic
Oryctolagus cuniculus [19]
  Activity: Active
Mus musculus [20]
  Activity: Active
Homo sapiens [21]
  Activity: Non-toxic
Homo sapiens [22]
  Activity: Non-toxic
Homo sapiens [23]
  Activity: Non-toxic
Homo sapiens [24]
  Activity: Non-toxic
Homo sapiens [25]
  Activity: Non-toxic
Homo sapiens [26]
  Activity: 20%
Homo sapiens [27]
  Activity: Non-toxic
Homo sapiens [28]
  Activity: Non-toxic
Homo sapiens [29]
  Activity: <=30%
Caco-2
  permeability: permeable
[30]
  concentration at 6 h: 57 µM
[31]
  Kp: 8
[32]
  Fu: 0.6%
[33]
  solubility: 1 µM (≈ 0.435 µg/mL)
